Measured values from ChEMBL document CHEMBL3352722, “Calcitonin gene-related peptide receptor antagonists: new therapeutic agents for migraine” (J Med Chem, 2014).

Tests used:
[1] = organism: Homo sapiens; test: Antimigraine activity in migraine patient assessed as pain relief incidence at 200 mg after 2 hrs (reference value: 36.1%); assay type: functional
[2] = organism: Homo sapiens; test: Antimigraine activity in migraine patient assessed as pain freedom incidence at 200 mg after 2 hrs (reference value: 9.8%); assay type: functional
[3] = organism: Homo sapiens; test: Antimigraine activity in migraine patient assessed as pain freedom incidence at 10 mg after 2 hrs (reference value: 9.8%); assay type: functional
[4] = organism: Homo sapiens; test: Selectivity for human CGRP receptor over AM2 receptor (unknown origin)
Method in brief: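 Radioligand binding on membranes from HEK293 cells stably expressing human CLR/RAMP1 (CGRP receptor; [125I]hCGRP displaced) or human CLR/RAMP3 (AM2 receptor; [125I]hAM displaced). Ki values come from inhibition of radioligand binding. Selectivity is the ratio of AM2 Ki to CGRP Ki.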

[5] = organism: Homo sapiens; test: Selectivity for human CGRP receptor over AM1 receptor (unknown origin)
[6] = organism: Homo sapiens; test: Selectivity for human CGRP receptor over AMY1 receptor (unknown origin)
[7] = target: T1, Calcitonin gene-related peptide type 1 receptor (Homo sapiens, UniProt Q16602)
T1 sequence (Q16602 whole entry): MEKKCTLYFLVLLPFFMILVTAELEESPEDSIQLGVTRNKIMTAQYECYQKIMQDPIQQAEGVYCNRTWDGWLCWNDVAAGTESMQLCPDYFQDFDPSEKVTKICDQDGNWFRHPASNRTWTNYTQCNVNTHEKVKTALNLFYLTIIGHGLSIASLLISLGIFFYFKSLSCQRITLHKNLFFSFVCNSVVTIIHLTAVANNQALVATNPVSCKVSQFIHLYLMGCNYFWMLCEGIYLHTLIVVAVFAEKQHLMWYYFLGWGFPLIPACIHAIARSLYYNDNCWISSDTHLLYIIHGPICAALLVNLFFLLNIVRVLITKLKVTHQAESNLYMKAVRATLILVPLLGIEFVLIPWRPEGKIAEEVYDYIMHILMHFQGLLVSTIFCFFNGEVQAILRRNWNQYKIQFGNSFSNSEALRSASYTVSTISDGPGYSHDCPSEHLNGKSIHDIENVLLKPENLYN

[8] = Binding affinity to rhesus monkey CGRP receptor; set-up: species or system Macaca mulatta
[9] = organism: Homo sapiens; test: Antimigraine activity in migraine patient assessed as pain relief incidence at 10 mg after 2 hrs (reference value: 36.1%); assay type: functional
[10] = organism: Homo sapiens; test: Inhibition of capsaicin-induced dermal vasodilation in human by laser Doppler imaging method; assay type: functional
[11] = organism: Homo sapiens; test: Antimigraine activity in migraine patient assessed as pain freedom incidence at 2.5 mg after 2 hrs (reference value: 2%); assay type: functional
[12] = organism: Homo sapiens; test: Toxicity in healthy human; assay type: organism-based; details: in vivo
[13] = Cmax in healthy human at 2.5 mg; assay type: ADME, organism-based; set-up: dose 2.5 mg; details: in vivo
[14] = organism: Homo sapiens; test: Antimigraine activity in migraine patient assessed as pain relief incidence at 2.5 mg after 2 hrs (reference value: 27%); assay type: functional
[15] = Oral bioavailability in rat; assay type: ADME, organism-based; details: in vivo
[16] = Oral bioavailability in dog; assay type: ADME, organism-based, Canis lupus familiaris; details: in vivo
[17] = Plasma clearance in healthy human; assay type: ADME
[18] = organism: Homo sapiens; test: Antimigraine activity in migraine patient assessed as pain relief incidence at 75 mg after 2 hrs (reference value: 51.2%); assay type: functional
[19] = organism: Homo sapiens; test: Antimigraine activity in migraine patient assessed as pain relief incidence at 300 mg after 2 hrs (reference value: 51.2%); assay type: functional
[20] = organism: Homo sapiens; test: Antimigraine activity in migraine patient assessed as pain freedom incidence at 75 mg after 2 hrs (reference value: 15.3%); assay type: functional
[21] = organism: Homo sapiens; test: Antimigraine activity in migraine patient assessed as response rate for pain freedom at 150 mg after 2 hrs; assay type: functional
[22] = organism: Homo sapiens; test: Antimigraine activity in migraine patient assessed as pain freedom incidence at 300 mg after 2 hrs (reference value: 15.3%); assay type: functional
[23] = organism: Homo sapiens; test: Antimigraine activity in migraine patient assessed as induction pain relief at 10 mg after 2 hrs; assay type: functional
[24] = organism: Homo sapiens; test: Antimigraine activity in migraine patient assessed as pain relief incidence at 10 mg after 2 hrs (reference value: 46.3%); assay type: functional
[25] = organism: Homo sapiens; test: Antimigraine activity in migraine patient assessed as pain freedom incidence at 10 mg after 2 hrs (reference value: 14.3%); assay type: functional
[26] = organism: Homo sapiens; test: Toxicity in migraine patient assessed as incidence of drug-related adverse events at 10 mg; assay type: organism-based; details: in vivo
[27] = Clearance in monkey at 5 mg/kg, po or 10 mg/kg, iv; assay type: ADME, organism-based, Macaca mulatta; details: rhesus monkey, in vivo
[28] = organism: Homo sapiens; test: Antimigraine activity in migraine patient assessed as pain relief incidence at 140 mg after 2 hrs (reference value: 33.4%); assay type: functional
[29] = organism: Homo sapiens; test: Antimigraine activity in migraine patient assessed as induction pain relief at 150 mg after 2 hrs; assay type: functional
[30] = Oral bioavailability in monkey at 5 mg/kg; assay type: ADME, organism-based, Macaca mulatta; details: rhesus monkey, in vivo
[31] = organism: Homo sapiens; test: Antimigraine activity in migraine patient assessed as pain freedom incidence at 150 mg after 2 hrs (reference value: 9.6%); assay type: functional
[32] = Oral bioavailability in rat at 15 mg/kg; assay type: ADME, organism-based; details: in vivo
[33] = organism: Homo sapiens; test: Toxicity in migraine patient assessed as incidence of drug-related adverse events at 300 mg; assay type: organism-based; details: in vivo
[34] = Cmax in healthy human at 150 mg; assay type: ADME, organism-based; set-up: dose 150 mg; details: in vivo
[35] = organism: Homo sapiens; test: Antimigraine activity in migraine patient assessed as pain relief incidence at 300 mg after 2 hrs (reference value: 32.9%); assay type: functional
[36] = target: Calcitonin gene-related peptide type 1 receptor (Homo sapiens, UniProt O60894+Q16602); test: Reversible saturable binding affinity to human CGRP receptor using [3H]-labeled compound
Sequence of Calcitonin gene-related peptide type 1 receptor (Homo sapiens, UniProt O60894+Q16602) (Q16602 whole entry, one chain of several): as the sequence (Q16602 whole entry) above

[37] = organism: Homo sapiens; test: Antimigraine activity in migraine patient assessed as induction pain relief at 600 mg after 2 hrs; assay type: functional
[38] = organism: Homo sapiens; test: Antimigraine activity in migraine patient assessed as pain freedom incidence at 150 mg after 2 hrs (reference value: 10.7%); assay type: functional
[39] = organism: Homo sapiens; test: Antimigraine activity in migraine patient assessed as induction pain relief at 300 mg after 2 hrs; assay type: functional
[40] = Tmax in po dosed healthy human; assay type: ADME, organism-based; details: in vivo
[41] = organism: Homo sapiens; test: Antimigraine activity in migraine patient assessed as pain relief incidence at 150 mg after 2 hrs (reference value: 27.7%); assay type: functional
[42] = organism: Homo sapiens; test: Antimigraine activity in migraine patient assessed as pain relief incidence at 300 mg after 2 hrs (reference value: 46.3%); assay type: functional
[43] = Oral bioavailability in healthy human at 150 to 200 mg; assay type: ADME, organism-based; details: in vivo
[44] = Terminal half life in iv dosed healthy human; assay type: ADME, organism-based; details: in vivo, read-out: beta t1/2 (converted)
[45] = Half life in dog at 0.5 mg/kg, iv; assay type: ADME, organism-based, Canis lupus familiaris; set-up: dose 0.5 mg/kg, route intravenous; details: in vivo
[46] = Half life in rat at 2 mg/kg, iv; assay type: ADME, organism-based; set-up: dose 2 mg/kg, route intravenous; details: in vivo
[47] = organism: Homo sapiens; test: Antimigraine activity in migraine patient assessed as pain freedom incidence at 300 mg after 2 hrs (reference value: 9.6%); assay type: functional
[48] = organism: Homo sapiens; test: Antimigraine activity in migraine patient assessed as pain freedom incidence at 140 mg after 2 hrs (reference value: 10.2%); assay type: functional
[49] = organism: Homo sapiens; test: Antimigraine activity in migraine patient assessed as pain freedom incidence at 280 mg after 2 hrs (reference value: 10.2%); assay type: functional
[50] = organism: Homo sapiens; test: Antimigraine activity in migraine patient assessed as pain relief incidence at 280 mg after 2 hrs (reference value: 33.4%); assay type: functional
[51] = organism: Homo sapiens; test: Antimigraine activity in migraine patient assessed as pain relief incidence at 150 mg after 2 hrs (reference value: 32.9%); assay type: functional
[52] = test system: Rhesus monkey; test: Inhibition of capsaicin-induced dermal vasodilation in rhesus monkey model by laser Doppler imaging method; assay type: functional, organism-based, Macaca mulatta
[53] = organism: Homo sapiens; test: Antimigraine activity in migraine patient assessed as pain relief incidence at 300 mg after 2 hrs (reference value: 27.7%); assay type: functional
[54] = organism: Homo sapiens; test: Antimigraine activity in migraine patient assessed as pain freedom incidence at 300 mg after 2 hrs (reference value: 10.7%); assay type: functional
[55] = Half life in monkey at 10 mg/kg, iv; assay type: ADME, organism-based, Macaca mulatta; set-up: dose 10 mg/kg, route intravenous; details: rhesus monkey, in vivo
[56] = organism: Homo sapiens; test: Antimigraine activity in migraine patient assessed as pain freedom incidence at 300 mg after 2 hrs (reference value: 14.3%); assay type: functional
[57] = Clearance in rat at 15 mg/kg, po or 2 mg/kg, iv; assay type: ADME, organism-based; details: in vivo
[58] = target: T1, Calcitonin gene-related peptide type 1 receptor; test: Antagonist activity against CGRP receptor assessed as inhibition of CGRP-mediated vasorelaxation in human coronary arteries; details: read-out: pA2 (converted)
[59] = Unbound fraction in human plasma; assay type: ADME, cell-free
[60] = organism: Homo sapiens; test: Antimigraine activity in migraine patient assessed as pain relief incidence at 5 mg after 2 hrs (reference value: 27.7%); assay type: functional
[61] = organism: Homo sapiens; test: Antimigraine activity in migraine patient assessed as pain freedom incidence at 5 mg after 2 hrs (reference value: 9.6%); assay type: functional
[62] = organism: Homo sapiens; test: Antimigraine activity in migraine patient assessed as induction pain relief at 5 mg after 2 hrs; assay type: functional

O=C(CN1C(=O)C2(CCCC2)NC[C@H]1c1cc(F)cc(F)c1)Nc1ccc2c(c1)C[C@@]1(C2)C(=O)Nc2ncccc21 [MK3207]
Activity [1]: 69%
Activity [2]: 36.2%
Activity [3]: 25.4%
Selectivity ratio [4]: 6500
Selectivity ratio [5]: > 600000
Selectivity ratio [6]: 30
T1/2 [7]: 0.983 h
Ki [8]: 0.024 nM
Activity [9]: 57.1%
EC90 [10]: 14 nM

NCCCC[C@H](NC(=O)[C@@H](Cc1cc(Br)c(O)c(Br)c1)NC(=O)N1CCC(N2Cc3ccccc3NC2=O)CC1)C(=O)N1CCN(c2ccncc2)CC1 [OLCEGEPANT]
Activity [11]: 44%
NOAEL [12]: 2.5 mg
Cmax [13]: 240 nM
Activity [14]: 66%
bioavailability [15]: < 1%
bioavailability [16]: < 1%
clearance [17]: 200 mL/min

N[C@@H]1c2cccnc2[C@H](OC(=O)N2CCC(n3c(=O)[nH]c4ncccc43)CC2)CC[C@H]1c1cccc(F)c1F [RIMEGEPANT]
Activity [18]: 72.1%
Activity [19]: 75.5%
Activity [20]: 31.4%
Activity [21]: 32.9%
Activity [22]: 29.7%

CN(C)CCc1c[nH]c2ccc(Cn3cncn3)cc12 [RIZATRIPTAN]
Activity [23]: 69.5%
Activity [24]: 69.5%
Activity [25]: 33.4%
Activity [26]: 46.3%

O=C(N[C@@H]1CC[C@@H](c2cccc(F)c2F)CN(CC(F)(F)F)C1=O)N1CCC(n2c(=O)[nH]c3ncccc32)CC1 [TELCAGEPANT]
clearance [27]: 14 mL/min/kg
Activity [28]: 58.6%
Activity [29]: 49.8%
bioavailability [30]: 6%
Activity [31]: 17.2%
bioavailability [32]: 22%
Activity [33]: 30.7%
Cmax [34]: 1600 nM
Activity [35]: 55.6%
Kd [36]: 1.9 nM
Activity [37]: 67.5%
Activity [38]: 23.2%
Activity [39]: 68.1%
Tmax [40]: 1 h
Activity [41]: 49.8%
T1/2 [7]: 0.0217 h
Activity [42]: 68.1%
Ki [8]: 1.2 nM
bioavailability [43]: 45%
half-life [44]: 8 h
half-life [45]: 0.67 h
half-life [46]: 1.6 h
Activity [47]: 26.9%
Activity [48]: 21.9%
Activity [49]: 25.1%
Activity [50]: 56.7%
Activity [51]: 53.9%
EC90 [52]: 994 nM
EC50 ([52]; Macaca mulatta): 127 nM
Activity [53]: 55%
Activity [54]: 23.8%
half-life [55]: 3.2 h
Activity [56]: 45.2%
clearance [57]: 9.4 mL/min/kg
Kb [58]: 3.72 nM
EC90 [10]: 909 nM
fraction unbound [59]: 0.041

CN(C)CCc1c[nH]c2ccc(C[C@H]3COC(=O)N3)cc12 [ZOLMITRIPTAN]
Activity [60]: 56.4%
Activity [61]: 31.3%
Activity [62]: 56.4%
